≈ marks a conversion by molar mass, not a printed value. Calls of active or inactive are those of the source. The rule behind the calls is not given here.
Legend:
[1] = tested on: Candida albicans; test: Antifungal activity against Candida albicans ATCC 10231 assessed as growth inhibition at 1 mg/mL after 48 hrs by agar-cup diffusion method; type: functional; conditions: ATCC 10231, 48 h, read-out: DIZ
How it was run: (§1)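 Agar-cup diffusion: 1 mL of 6 h broth culture seeded per 100 mL molten sterile agar at 45 °C and poured into plates. 8 mm cups cut, each filled with 0.1 mL of 1 mg/mL test solution. Incubated 37 °C for 24 h, 48 h for C. albicans. DMSO control per organism. Inhibition zone diameter in mm, mean of three measurements.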

[2] = tested on: Escherichia coli; test: Antibacterial activity against Escherichia coli ATCC 25922 assessed as growth inhibition at 1 mg/mL after 24 hrs by agar-cup diffusion method; type: functional; conditions: ATCC 25922, 24 h, read-out: DIZ; how it was run: as §1
[3] = tested on: Bacillus spizizenii; test: Antibacterial activity against Bacillus subtilis ATCC 6633 assessed as growth inhibition at 1 mg/mL after 24 hrs by agar-cup diffusion method; type: functional; conditions: ATCC 6633, 24 h, read-out: DIZ; how it was run: as §1
[4] = tested on: SNB-75; test: Cytotoxicity against human SNB75 cells assessed as growth inhibition at 10 uM after 48 hrs by SRB assay; type: functional; conditions: SNB-75, 48 h, read-out: GI
How it was run: (§2)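 NCI-60 one-dose primary screen run by the NCI Drug Evaluation Branch across the full 60-line panel. Single high-dose treatment with 48 h continuous drug exposure. Cell growth estimated by sulforhodamine B protein staining. Results given as percent growth of treated cells and expressed as percentage growth inhibition.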

[5] = tested on: SF-268; test: Cytotoxicity against human SF268 cells assessed as growth inhibition at 10 uM after 48 hrs by SRB assay; type: functional; conditions: SF-268, 48 h, read-out: GI; how it was run: as §2
[6] = tested on: UACC-62; test: Cytotoxicity against human UACC62 cells assessed as growth inhibition at 10 uM after 48 hrs by SRB assay; type: functional; conditions: UACC-62, 48 h, read-out: GI; how it was run: as §2
[7] = tested on: SK-MEL-2; test: Cytotoxicity against human SK-MEL-2 cells assessed as growth inhibition at 10 uM after 48 hrs by SRB assay; type: functional; conditions: SK-MEL-2, 48 h, read-out: GI; how it was run: as §2
[8] = tested on: LOX IMVI; test: Cytotoxicity against human LOXIMVI cells assessed as growth inhibition at 10 uM after 48 hrs by SRB assay; type: functional; conditions: read-out: GI; how it was run: as §2
[9] = Cytotoxicity against human UO31 cells assessed as growth inhibition at 10 uM after 48 hrs by SRB assay; type: functional; conditions: UO-31, 48 h, read-out: GI; how it was run: as §2
[10] = tested on: A498; test: Cytotoxicity against human A498 cells assessed as growth inhibition at 10 uM after 48 hrs by SRB assay; type: functional; conditions: A498, 48 h, read-out: GI; how it was run: as §2
[11] = tested on: SR; test: Cytotoxicity against human SR cells assessed as growth inhibition at 10 uM after 48 hrs by SRB assay; type: functional; conditions: read-out: GI; how it was run: as §2
[12] = tested on: RPMI-8226; test: Cytotoxicity against human RPMI8226 cells assessed as growth inhibition at 10 uM after 48 hrs by SRB assay; type: functional; conditions: RPMI-8226, 48 h, read-out: GI; how it was run: as §2
[13] = tested on: MOLT-4; test: Cytotoxicity against human MOLT4 cells assessed as growth inhibition at 10 uM after 48 hrs by SRB assay; type: functional; conditions: MOLT-4, 48 h, read-out: GI; how it was run: as §2
[14] = tested on: K562; test: Cytotoxicity against human K562 cells assessed as growth inhibition at 10 uM after 48 hrs by SRB assay; type: functional; conditions: K562, 48 h, read-out: GI; how it was run: as §2
[15] = tested on: CCRF-CEM; test: Cytotoxicity against human CCRF-CEM cells assessed as growth inhibition at 10 uM after 48 hrs by SRB assay; type: functional; conditions: read-out: GI; how it was run: as §2
[16] = tested on: IGROV-1; test: Cytotoxicity against human IGROV1 cells assessed as growth inhibition at 10 uM after 48 hrs by SRB assay; type: functional; conditions: IGROV-1, 48 h, read-out: GI; how it was run: as §2
[17] = tested on: MDA-MB-468; test: Cytotoxicity against human MDA-MB-468 cells assessed as growth inhibition at 10 uM after 48 hrs by SRB assay; type: functional; conditions: MDA-MB-468, 48 h, read-out: GI; how it was run: as §2
[18] = Cytotoxicity against human Hs578T cells assessed as growth inhibition at 10 uM after 48 hrs by SRB assay; type: functional; conditions: Hs-578T, read-out: GI; how it was run: as §2
[19] = tested on: HT-29; test: Cytotoxicity against human HT-29 cells assessed as growth inhibition at 10 uM after 48 hrs by SRB assay; type: functional; conditions: HT-29, 48 h, read-out: GI; how it was run: as §2
[20] = tested on: HCT-15; test: Cytotoxicity against human HCT15 cells assessed as growth inhibition at 10 uM after 48 hrs by SRB assay; type: functional; conditions: HCT-15, 48 h, read-out: GI; how it was run: as §2
[21] = tested on: HCT-116; test: Cytotoxicity against human HCT116 cells assessed as growth inhibition at 10 uM after 48 hrs by SRB assay; type: functional; conditions: HCT-116, 48 h, read-out: GI; how it was run: as §2
[22] = tested on: HCC 2998; test: Cytotoxicity against human HCC2998 cells assessed as growth inhibition at 10 uM after 48 hrs by SRB assay; type: functional; conditions: HCC 2998, 48 h, read-out: GI; how it was run: as §2
[23] = tested on: NCI-H226; test: Cytotoxicity against human NCI-H226 cells assessed as growth inhibition at 10 uM after 48 hrs by SRB assay; type: functional; conditions: NCI-H226, 48 h, read-out: GI; how it was run: as §2
[24] = tested on: Aspergillus niger; test: Antifungal activity against Aspergillus niger assessed as growth inhibition at 1 mg/mL after 24 hrs by agar-cup diffusion method; type: functional, organism-based; how it was run: as §1
[25] = tested on: Pseudomonas aeruginosa; test: Bactericidal activity against Pseudomonas aeruginosa ATCC 27853 after 18 hrs; type: functional; conditions: ATCC 27853, 18 h
How it was run: (§3)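 Continuation of the broth-dilution MIC test. A loopful from each tube without visible growth spread on a quarter of a Mueller-Hinton agar plate and incubated 18 h. Lowest concentration giving no growth on subculture taken as the MBC.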

[26] = tested on: Pseudomonas aeruginosa; test: Antibacterial activity against Pseudomonas aeruginosa ATCC 27853 assessed as growth inhibition after 48 hrs by two-fold serial dilution assay; type: functional; conditions: ATCC 27853, 48 h
How it was run: (§4)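 Twofold serial broth dilution run on compounds giving inhibition zones of 13 mm or more. Organisms pre-grown in suitable broth at 37 °C, 24 h for bacteria and 48 h for fungi. Dilution series 200, 100, 50, 25, 12.5, 6.25. Each 5 mL tube inoculated with 0.1 mL and incubated 37 °C for 48 h. Tubes scored for presence or absence of growth.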

[27] = tested on: Escherichia coli; test: Bactericidal activity against Escherichia coli ATCC 25922 after 18 hrs; type: functional; conditions: ATCC 25922, 18 h; how it was run: as §3
[28] = tested on: Escherichia coli; test: Antibacterial activity against Escherichia coli ATCC 25922 assessed as growth inhibition after 48 hrs by two-fold serial dilution assay; type: functional; conditions: ATCC 25922, 48 h; how it was run: as §4
[29] = tested on: Bacillus spizizenii; test: Bactericidal activity against Bacillus subtilis ATCC 6633 after 18 hrs; type: functional; conditions: ATCC 6633, 18 h; how it was run: as §3
[30] = tested on: Bacillus spizizenii; test: Antibacterial activity against Bacillus subtilis ATCC 6633 assessed as growth inhibition after 48 hrs by two-fold serial dilution assay; type: functional; conditions: ATCC 6633, 48 h; how it was run: as §4
[31] = tested on: Staphylococcus aureus; test: Antibacterial activity against Staphylococcus aureus ATCC 6538 assessed as growth inhibition after 48 hrs by two-fold serial dilution assay; type: functional; conditions: ATCC 6538, 48 h; how it was run: as §4
[32] = tested on: Staphylococcus aureus; test: Antibacterial activity against Staphylococcus aureus ATCC 6538 assessed as growth inhibition at 1 mg/mL after 24 hrs by agar-cup diffusion method; type: functional; conditions: ATCC 6538, 24 h, read-out: DIZ; how it was run: as §1

SMILES	zone of inhibition at 1000 µg/mL [1]	zone of inhibition at 1000 µg/mL [2]	zone of inhibition at 1000 µg/mL [3]	inhibition of growth at 10 µM [4]	inhibition of growth at 10 µM [5]	inhibition of growth at 10 µM [6]	inhibition of growth at 10 µM [7]	inhibition of growth at 10 µM [8]	inhibition of growth at 10 µM [9]	inhibition of growth at 10 µM [10]	inhibition of growth at 10 µM [11]	inhibition of growth at 10 µM [12]	inhibition of growth at 10 µM [13]	inhibition of growth at 10 µM [14]	inhibition of growth at 10 µM [15]	inhibition of growth at 10 µM [16]	inhibition of growth at 10 µM [17]	inhibition of growth at 10 µM [18]	inhibition of growth at 10 µM [19]	inhibition of growth at 10 µM [20]	also measured
CCOC(=O)c1sc(NC(=O)Nc2ccccc2)nc1C	> 13 mm	> 13 mm	> 13 mm	47.2%	4.88%	20%	77.6%	4.13%	16.1%	28.9%	14.3%	22.8%	23.7%	39%	22%	72.9%	18.4%	6.4%	24.1%	< 10%	inhibition of growth at 10 µM [21]: 16.3%; inhibition of growth at 10 µM [22]: 27.4%; inhibition of growth at 10 µM [23]: 11.3%; growth inhibition (GI) [24]: inactive; MBC [25]: 100 µg/mL (≈ 327 µM); MIC [26]: 50 µg/mL (≈ 164 µM); MBC [27]: 25 µg/mL (≈ 81.9 µM); MIC [28]: 25 µg/mL (≈ 81.9 µM); MBC [29]: 50 µg/mL (≈ 164 µM); MIC [30]: 50 µg/mL (≈ 164 µM); MIC [31]: 25 µg/mL (≈ 81.9 µM); zone of inhibition at 1000 µg/mL [32]: > 13 mm
Cc1nc(N)sc1C(=O)Nc1ccc(F)cc1	> 13 mm	> 13 mm	> 13 mm	5.4%	< 10%	3.24%	67.3%	< 10%	11.8%	3.67%	< 10%	< 10%	< 10%	< 10%	< 10%	< 10%	9.63%	14.2%	< 10%	< 10%	inhibition of growth at 10 µM [21]: < 10%; inhibition of growth at 10 µM [22]: 11.8%; inhibition of growth at 10 µM [23]: 5.62%; growth inhibition (GI) [24]: inactive; MBC [27]: 100 µg/mL (≈ 398 µM); MIC [28]: 50 µg/mL (≈ 199 µM); MBC [29]: 50 µg/mL (≈ 199 µM); MIC [30]: 25 µg/mL (≈ 99.5 µM); MIC [31]: 12.5 µg/mL (≈ 49.7 µM); zone of inhibition at 1000 µg/mL [32]: > 13 mm
CCOC(=O)c1sc(NC(=O)NC2CCCCC2)nc1C	> 13 mm	> 13 mm	> 13 mm	< 10%	12.6%	26%	64.1%	13%	10.6%	15.3%	35.3%	4.13%	12.3%	9.69%	6.76%	43.7%	< 10%	8.4%	15.5%	14.3%	inhibition of growth at 10 µM [21]: 14.2%; inhibition of growth at 10 µM [22]: < 10%; inhibition of growth at 10 µM [23]: 9.89%; growth inhibition (GI) [24]: inactive; MBC [27]: 100 µg/mL (≈ 321 µM); MIC [28]: 50 µg/mL (≈ 161 µM); MBC [29]: 100 µg/mL (≈ 321 µM); MIC [30]: 100 µg/mL (≈ 321 µM); MIC [31]: 50 µg/mL (≈ 161 µM); zone of inhibition at 1000 µg/mL [32]: > 13 mm

Source: ChEMBL document CHEMBL3124924, “Bifunctional ethyl 2-amino-4-methylthiazole-5-carboxylate derivatives: synthesis and in vitro biological evaluation as antimicrobial and anticancer agents” (2014)
